ChEMBL document CHEMBL3352574, “Incorporation of triphenylphosphonium functionality improves the inhibitory properties of phenothiazine derivatives in Mycobacterium tuberculosis” (Bioorg Med Chem, 2014)
In brackets after ≈: the same amount, converted by molar mass. Activity calls are given as the source filed them. The rule behind the calls is not given here.

Tests used:
[1] = tested on: Mycolicibacterium smegmatis; test: Antimicrobial activity against Mycobacterium smegmatis (MC2) 155 after 24 hrs by serial macrobroth dilution method; format: functional; conditions: (MC2) 155, 24 h
Summary of the method: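 Serial macrobroth dilution, 128–0.5 μg/mL in LBT (LB + 0.05% Tween80). Log-phase mc²155 inoculated to final OD600 0.005, incubated 37°C at 200 rpm. Growth scored by eye after 24 h. No-compound and DMSO controls included. Figure data are the average of three biological replicates.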

[2] = tested on: Mycobacterium tuberculosis; test: Antimicrobial activity against Mycobacterium tuberculosis H37Ra after 5 days by serial macrobroth dilution method; format: functional, organism-based; conditions: 120 h
Summary of the method: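 M. tuberculosis H37Ra in 7H9 with 0.5% glycerol, 10% ADC and 0.05% Tween80. Serial macrobroth dilution 128–0.5 μg/mL, log-phase inoculum to final OD600 0.005, 37°C, 200 rpm. Growth read visually at 5 days. No-compound and DMSO controls included. Three biological replicates averaged.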

[3] = tested on: Mycolicibacterium smegmatis; test: (§1) Inhibition of NDH2 in Mycobacterium smegmatis (MC2) 155 membranes assessed NADH oxidation relative to control
Summary of the method: (§2)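 M. smegmatis membranes at 50 μg/mL in 20 mM sodium phosphate pH 8.0 at 37°C, with compound (0–200 μM) preincubated 30 s. Reaction started with 200 μM NADH; A340 followed (ε 6.22 mM⁻¹cm⁻¹), activity in μmol NADH/min/mg. Data normalized to uninhibited activity, IC50 by log(inhibitor) vs response fit. Mean of three independent experiments.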

[4] = tested on: Mycolicibacterium smegmatis; test: Bactericidal activity against Mycobacterium smegmatis at 500 uM after 3 to 24 hrs by colony forming unit count method; format: functional, organism-based
Summary of the method: (§3)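 Cultures grown in LBT to OD600 ~0.5, then dosed at 8.9 μM per OD600, or CCCP at 500 μM; no-compound and DMSO controls. OD600 taken at 0, 3, 9 and 24 h. CFU at 0, 9 and 24 h: cells washed, diluted in PBS + 0.05% Tween80, spotted on LBT (Miles–Misra), counted after 3 days at 37°C (5–50 colonies). Three biological replicates.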

[5] = tested on: Mycolicibacterium smegmatis; test: Bactericidal activity against Mycobacterium smegmatis at 8.9 uM after 3 to 24 hrs by colony forming unit count method; format: functional, organism-based; summary of the method: as §3
[6] = tested on: Mycolicibacterium smegmatis; test: Bacteriostatic against Mycobacterium smegmatis at 4.8 ug/ml after 3 to 24 hrs by colony forming unit count method; format: functional, organism-based; summary of the method: as §3
[7] = as §1; parameters: species or system Mycolicibacterium smegmatis; summary of the method: as §2
[8] = tested on: Mycolicibacterium smegmatis; test: Inhibition of NDH2 in Mycobacterium smegmatis (MC2) 155 membrane assessed inhibition of oxygen consumption relative to control
Summary of the method: (§4)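 Clark-type O2 electrode, 2 mL mix at 37°C, calibrated to 220 nmol O2/mL with air-saturated 20 mM sodium phosphate pH 8.0. M. smegmatis membrane vesicles (French press, 100,000 × g pellet) driven by 10 mM NADH. Test range 0–80 μM; TPZ 0–200 μM. Controls: 80 μM comparators, DMSO, 200 μM KCN, no compound. Two-tailed t-test, p<0.05.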

[9] = Inhibition of Mycobacterium tuberculosis NDH2
[10] = tested on: Mycolicibacterium smegmatis; test: Effect on NDH2 in Mycobacterium smegmatis (MC2) 155 membrane assessed increase in oxygen consumption relative to control; summary of the method: as §4

SMILES	MIC [1]	IC50 [2]	other results
FC(F)(F)c1ccc2c(c1)N(CCC[P+](c1ccccc1)(c1ccccc1)c1ccccc1)c1ccccc1S2.[Cl-]	12 µg/mL	1 µg/mL	
C=C(C)[C@H]1Cc2c(ccc3c2O[C@@H]2COc4cc(OC)c(OC)cc4[C@@H]2C3=O)O1			inhibition [3]: inactive
N#CC(C#N)=NNc1cccc(Cl)c1			Activity [4]: Active
Clc1ccc2c(c1)Nc1ccccc1S2	> 64 µg/mL	> 64 µg/mL	
c1ccc2c(c1)Nc1ccccc1S2 [PHENOTHIAZINE]	> 64 µg/mL	> 64 µg/mL	Activity [5]: inactive; inhibition [3]: inactive
Clc1ccc2c(c1)N(CCC[P+](c1ccccc1)(c1ccccc1)c1ccccc1)c1ccccc1S2.[Cl-]	6 µg/mL	1 µg/mL	
CC(CN1c2ccccc2Sc2ccccc21)N(C)C (stereo not drawn) [PROMETHAZINE]			MIC [2]: 20 µg/mL (≈ 70.3 µM)
[Cl-].c1ccc([P+](CCCN2c3ccccc3Sc3ccccc32)(c2ccccc2)c2ccccc2)cc1	4 µg/mL		Activity [6]: Active; IC50 [7]: 15.1 µM; INH [8]: 40 µM
CN(C)CCCN1c2ccccc2Sc2ccccc21 [PROMAZINE]	> 128 µg/mL	128 µg/mL (≈ 450 µM)	
FC(F)(F)c1ccc2c(c1)Nc1ccccc1S2	> 64 µg/mL	> 64 µg/mL	
CN(C)CCCN1c2ccccc2Sc2ccc(Cl)cc21 [CHLORPROMAZINE]			IC50 [9]: 10 µM; MIC [2]: 10 µg/mL (≈ 31.4 µM)
CCC[P+](c1ccccc1)(c1ccccc1)c1ccccc1.[Br-]	> 128 µg/mL	> 128 µg/mL	Activity [10]: Active; Activity [5]: inactive; inhibition [3]: inactive
CN1CCN(CCCN2c3ccccc3Sc3ccc(C(F)(F)F)cc32)CC1 [TRIFLUOPERAZINE]	64 µg/mL (≈ 157 µM)	8 µg/mL (≈ 19.6 µM)	IC50 [7]: 60.1 µM; IC50 [9]: 12 µM; INH [8]: 100 µM
